This is an account of results in PubChem BioAssay.

Calls of active or inactive are those of the source.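 Rule for the calls, unless noted: active = inhibition at or above 50% at 10 µM; inactive = inhibition below 50%.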

Assay [1] is described as follows: inhibitors of TNFa-induced NFkB p65 translocation, primary screen, imaging, HUVEC, MLSMR starter and 10KST1 sets (AID 438;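 active = inhibition above 20% together with a positive visual image hit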;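 note: compound added about 3h40 before a 20 min TNFalpha stimulation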;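 for inhibition: signal is the nuclear over cytoplasmic p65 intensity ratio per well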). Particulars: HUVEC TNFa-induced p65 nuclear translocation; cell count: measured here: nuclei count (cytotoxicity indicator), at 2.08 µM; inhibition: at 2 µM, stronger effect = higher value, 0% TNFa-plus-vehicle, 100% no-TNFa wells.
Assay [2] is described as follows: inhibitors of mutant huntingtin aggregation, primary screen, imaging, exon1htt(103Q)mCFP cells, high-content imaging (AID 483;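 active = visual image review flags a hit and inhibition of aggregation exceeds 20%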;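 note: compound exposure lasted 3 days before fixation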;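 for nuclei count: percent of the per-plate median nuclei count of sample wells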). Conditions: exon1htt(103Q)mCFP cell line, aggregate imaging, at 2 µM; inhibition of aggregation: stronger effect = higher value; nuclei count: measured here: cell count, toxicity.
Assay [3] in a line: inhibitors of E-selectin induction by TNFa, primary screen, imaging, HUVEC, immunofluorescence, MLSMR starter and 10KST1 sets (AID 487;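 active = visually confirmed hit in the image check and inhibition above 20%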;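 for inhibition: signal is fraction of cell area covered by stained E-selectin grains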;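 for nuclei count: 100% = median nuclei count of all wells on the same plate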). Conditions: HUVEC TNFalpha-induced E-selectin immunofluorescence imaging, at 2 µM; inhibition: stronger effect = higher value; nuclei count: measured here: cell number, toxicity.
Assay [4] deals with Voltage-gated potassium channel subunit beta-2 (Rattus norvegicus) (UniProt P62483). The assay is described as follows: KvBeta enzyme negative modulators, primary screen, biochemical, NADPH fluorescence (AID 622;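 active = fluorescence slope higher than the sample average by over 3 SD, cut at about -0.22 in these data, passing the limit was not always enough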;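 note: slope of raw intensity against log time taken from 70 to 1610 s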). Particulars: recombinant KvBeta, 4-cyanobenzaldehyde reduction, at 10 µM, stronger effect = higher value.
Assay [5] has the same target. The assay is described as follows: KvBeta positive modulators, primary screen, biochemical, NADPH fluorescence (AID 623;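 active = NADPH fluorescence slope more negative than the mean of all samples by about 3 SD, 99.7% confidence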;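 note: fluorescence intensity change per second fitted from 20 to 320 s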). Particulars: Recombinant KvBeta, NADPH fluorescence decrease slope, 10 min; at 10 µM; stronger effect = lower value.
In assay [6] the target is Muscarinic acetylcholine receptor M4 (Homo sapiens) (UniProt P08173). Kind of assay: compounds altering M4/GIRK thallium flux, either direction, primary screen, M4 allosteric agonist project, cell-based, HEK293 M4/GIRK, BTC-AM (AID 625;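 active = fluorescence slope after compound addition differing from the mean of all tested samples at 99.7% confidence, mostly higher but some lower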;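 note: thallium influx through GIRK channels coupled to M4 in HEK293 cells with BTC-AM dye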). Particulars: at 10 µM, actives lie on both sides. The method, boiled down:
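System: HEK293 cells with M4 receptor and GIRK channels | Incubation: Cells overnight at 37 °C, BTC-AM loading 1 h, reads 2 min total | Technique: Kinetic BTC-AM fluorescence sampled at 1 Hz, 10 s pre-addition baseline | Measure: Post-addition slope, 15–24 s, of baseline-normalized fluorescence | Control set: Carbachol positive, DMSO negative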

Assay [7] can be described thus: inhibitors of Sendai virus-induced IRF3 signaling, primary screen, TLR/RLR signaling modifier project, cell-based, Sendai virus stimulus, luciferase, 10K MLSCN set (AID 602276).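 Note: firefly luciferase from ISG56 promoter only with Renilla not read in this screen; 0% = Sendai virus plus DMSO and 100% = medium plus DMSO without virus.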 Conditions: HEK293 RL24 IRF3 luciferase reporter, at 10 µM, stronger effect = higher value.
Assay [8] can be described thus: inhibitors of poly I:C-induced TLR3 signaling, primary screen, cell-based, poly I:C stimulus, luciferase, 10K MLSCN set (AID 602277;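 active = inhibition of the reporter signal at or above 50%; inactive = inhibition below 50%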). Conditions: HEK293-TLR3 RL24 IRF3 luciferase reporter, at 10 µM, stronger effect = higher value.

Sequence of Voltage-gated potassium channel subunit beta-2 (Rattus norvegicus) (P62483 whole entry, looked up): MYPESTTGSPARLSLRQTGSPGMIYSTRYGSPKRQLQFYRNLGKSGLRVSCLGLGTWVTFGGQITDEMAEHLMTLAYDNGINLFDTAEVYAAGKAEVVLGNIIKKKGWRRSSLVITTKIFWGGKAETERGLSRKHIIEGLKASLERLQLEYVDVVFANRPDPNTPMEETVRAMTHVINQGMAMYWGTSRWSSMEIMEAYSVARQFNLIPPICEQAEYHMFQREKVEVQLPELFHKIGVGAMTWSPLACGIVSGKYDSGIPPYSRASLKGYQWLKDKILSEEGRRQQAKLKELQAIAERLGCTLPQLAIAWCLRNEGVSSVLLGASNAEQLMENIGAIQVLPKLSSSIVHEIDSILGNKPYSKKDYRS
Sequence of Muscarinic acetylcholine receptor M4 (Homo sapiens) (P08173 whole entry, looked up): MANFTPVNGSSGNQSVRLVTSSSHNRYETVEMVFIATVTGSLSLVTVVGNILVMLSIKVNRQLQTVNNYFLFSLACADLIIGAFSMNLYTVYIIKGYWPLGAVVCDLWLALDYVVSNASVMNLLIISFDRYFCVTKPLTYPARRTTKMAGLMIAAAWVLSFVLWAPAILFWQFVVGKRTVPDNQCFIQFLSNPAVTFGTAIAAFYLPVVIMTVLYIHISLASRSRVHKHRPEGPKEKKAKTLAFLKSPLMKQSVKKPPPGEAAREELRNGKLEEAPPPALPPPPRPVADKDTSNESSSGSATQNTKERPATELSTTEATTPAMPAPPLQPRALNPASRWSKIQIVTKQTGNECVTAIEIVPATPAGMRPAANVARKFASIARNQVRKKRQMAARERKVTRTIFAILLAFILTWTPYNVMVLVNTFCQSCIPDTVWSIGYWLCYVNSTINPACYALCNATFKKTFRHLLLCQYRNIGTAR

With `Cc1csc2nc3ccccc3c(=O)n12`, the cell count in assay [1] turned out to be 270. For the same compound, the inhibition in assay [1] was 3.9% (inactive); in assay [3] it was -48% (inactive); in assay [7] it was 4.9% (inactive); in assay [8], -6.37% (inactive). In addition, the inhibition of aggregation in assay [2] was -14.2% (inactive). In addition, the nuclei count in assay [2] was 97.6%; in assay [3] it was 119%. Further, the fluorescence slope in assay [4] was -0.579 (inactive); in assay [6], 0.00358 (inactive). Also, in assay [5], the NADPH fluorescence slope was -1.2e-05 (inactive).
As to `CCOC(=O)c1c(C)oc2ccc(OCC(N)=O)cc12`, the cell count in assay [1] was found to be 794. For the same compound, the inhibition is -12.1% (inactive) in assay [1], 20.4% (inactive) in assay [3], 5.65% (inactive) in assay [7] and 6.54% (inactive) in assay [8]. In addition, the inhibition of aggregation in assay [2] was -6.7% (inactive). Also, the nuclei count was 36.5% in assay [2] and 93.5% in assay [3]. Besides, the fluorescence slope in assay [4] was -0.483 (inactive); in assay [6], 0.00617 (inactive). Moreover, in assay [5], the NADPH fluorescence slope is -1.6e-05 (inactive).
For the compound `COc1ccc(NC(=O)CSc2nnc(-c3ccncc3)n2CC2CCCO2)c(OC)c1` (stereo not given), the cell count in assay [1] was found to be 587. Further, the inhibition is -6.1% (inactive) in assay [1], -89.2% (inactive) in assay [3], 7.58% (inactive) in assay [7] and 28% (inactive) in assay [8]. For the same compound, in assay [2], the inhibition of aggregation was 18.1% (inactive). In addition, the nuclei count in assay [2] came out at 87.6%; in assay [3], 119%. For the same compound, the values for the fluorescence slope in assay [4] and in assay [6] were -0.575 (inactive) and 0.00641 (inactive), respectively. The NADPH fluorescence slope in assay [5] is -1.2e-05 (inactive).
For `OCc1nc(CO)n(Cc2ccccc2)n1`, the cell count in assay [1] stood at 447. Further, the inhibition in assay [1] is -17.6% (inactive); in assay [3], 42.4% (inactive); in assay [7] it was 7.11% (inactive); in assay [8], 19.9% (inactive). The inhibition of aggregation in assay [2] is -12.2% (inactive). Besides, the nuclei count in assay [2] was determined as 112%; in assay [3], 86.8%. In addition, the fluorescence slope in assay [4] is -0.501 (inactive); in assay [6], 0.00536 (inactive). Besides, in assay [5], the NADPH fluorescence slope was -4.7e-05 (inactive).
Turning to `O=C(c1cccs1)N1CCc2ccccc21`, in assay [1], the cell count came out at 335. The inhibition was -3.8% (inactive) in assay [1], -59.6% (inactive) in assay [3], -42% (inactive) in assay [7] and -100% (inactive) in assay [8]. Further, in assay [2], the inhibition of aggregation is 5% (inactive). Also, the nuclei count in assay [2] was 104%; in assay [3] it was 111%. The fluorescence slope in assay [4] was -0.511 (inactive); in assay [6], 0.00554 (inactive). In addition, the NADPH fluorescence slope in assay [5] is -5e-05 (inactive).
Consider `COCC(=O)N(Cc1ccccc1)c1ccccn1`, for which, in assay [1], the cell count is 354. For the same compound, the inhibition in assay [1] was 4.9% (inactive); in assay [3], -58.3% (inactive); in assay [7] it was 11.8% (inactive); in assay [8], 14.7% (inactive). Besides, the inhibition of aggregation in assay [2] is 1.6% (inactive). Besides, the nuclei count is 94.8% in assay [2] and 153% in assay [3]. Further, the fluorescence slope in assay [4] is -0.599 (inactive); in assay [6], 0.00609 (inactive). The NADPH fluorescence slope in assay [5] was -4.6e-05 (inactive).
Take `Cc1ccc(CS(=O)(=O)CCC(=O)NCC2CCCO2)cc1` (stereo not given): in assay [1], the cell count is 470. Further, the inhibition in assay [1] is 7% (inactive); in assay [3], -191% (inactive); in assay [7] it was 6.62% (inactive); in assay [8], 8.68% (inactive). In addition, the inhibition of aggregation in assay [2] is 1.1% (inactive). For the same compound, the nuclei count in assay [2] came out at 99.3%; in assay [3], 121%. Moreover, the fluorescence slope in assay [4] is -0.31 (inactive); in assay [6] it was 0.00623 (inactive). Further, the NADPH fluorescence slope in assay [5] is -4.6e-05 (inactive).
Consider `CCN(C(=O)Cc1c(C(=O)O)[nH]c2ccccc12)c1cc(OC)ccc1OC`, for which the cell count in assay [1] turned out to be 439. For the same compound, the inhibition in assay [1] is -5.2% (inactive); in assay [3], -36% (inactive); in assay [7], 13.8% (inactive); in assay [8], 24.5% (inactive). For the same compound, the inhibition of aggregation in assay [2] was -10% (inactive). Besides, the nuclei count in assay [2] turned out to be 120%; in assay [3], 143%. In addition, the results for the fluorescence slope in assay [4] and in assay [6] were -0.286 (inactive) and 0.00689 (inactive), respectively. Further, the NADPH fluorescence slope in assay [5] is -4e-05 (inactive).
`Cc1cc(C)c(S(=O)(=O)N(C)CC(N)=O)c(C)c1`: in assay [1], the cell count worked out at 320. In addition, the inhibition is 5.1% (inactive) in assay [1], -60.9% (inactive) in assay [3], -4.02% (inactive) in assay [7] and -17.9% (inactive) in assay [8]. In addition, the inhibition of aggregation in assay [2] is -7.6% (inactive). In addition, the nuclei count in assay [2] was found to be 103%; in assay [3], 111%. Further, the values for the fluorescence slope in assay [4] and in assay [6] were -0.489 (inactive) and 0.00514 (inactive), respectively. Besides, the NADPH fluorescence slope in assay [5] is 4.3e-05 (inactive).
Take `O=C1c2ccccc2C(O)(Cc2ccccc2)N1Cc1ccco1` (stereo not given): the cell count in assay [1] stood at 425. Besides, the inhibition in assay [1] is -2.9% (inactive); in assay [3], -110% (inactive); in assay [7], 8.83% (inactive); in assay [8], 21.9% (inactive). The inhibition of aggregation in assay [2] is -10.1% (inactive). The nuclei count in assay [2] turned out to be 96.8%; in assay [3], 131%. Besides, the results for the fluorescence slope in assay [4] and in assay [6] were -0.554 (inactive) and 0.00578 (inactive), respectively. Also, the NADPH fluorescence slope in assay [5] was -1.5e-05 (inactive).
Take `CC1CCN(CC(O)COC2CCC(C(C)(C)C)CC2)CC1` (stereo not given): in assay [1], the cell count stood at 719. Besides, the inhibition in assay [1] was -6.8% (inactive); in assay [3] it was -11.7% (inactive); in assay [7], 6.5% (inactive); in assay [8], -5.56% (inactive). Further, in assay [2], the inhibition of aggregation is 1.9% (inactive). The values for the nuclei count in assay [2] and in assay [3] were 118% and 111%, respectively. In addition, the results for the fluorescence slope in assay [4] and in assay [6] were -0.453 (inactive) and 0.00347 (inactive), respectively. Besides, in assay [5], the NADPH fluorescence slope was -0.000251 (inactive).
As to `Cn1c(=O)n(C)c2cc(NC(=O)C(F)(F)F)ccc21`, the cell count in assay [1] was found to be 231. The inhibition is -14.4% (inactive) in assay [1], -10.9% (inactive) in assay [3], 5.97% (inactive) in assay [7] and 17.7% (inactive) in assay [8]. Further, the inhibition of aggregation in assay [2] was 34.3% (active). The values for the nuclei count in assay [2] and in assay [3] were 96.5% and 103%, respectively. For the same compound, the results for the fluorescence slope in assay [4] and in assay [6] were -0.449 (inactive) and 0.00534 (inactive), respectively. In addition, the NADPH fluorescence slope in assay [5] was -3.6e-06 (inactive).
Turning to `Cc1cc(NCCN(C)C)n2nc(-c3cccs3)cc2n1`, in assay [1], the cell count worked out at 597. In addition, the inhibition in assay [1] was 7.8% (inactive); in assay [3], -69% (inactive); in assay [7], -3.67% (inactive); in assay [8], 1.86% (inactive). Moreover, the inhibition of aggregation in assay [2] was 6.4% (inactive). For the same compound, the nuclei count in assay [2] came out at 102%; in assay [3] it was 114%. The fluorescence slope in assay [4] was -0.335 (inactive); in assay [6], 0.00655 (inactive). In addition, the NADPH fluorescence slope in assay [5] was -6.9e-05 (inactive).
In the case of `COC(=O)c1ccc(CSc2nc3c(cnn3-c3ccc(C)c(C)c3)c(=O)[nH]2)o1`, the cell count in assay [1] turned out to be 433. The inhibition in assay [1] was 9.3% (inactive); in assay [3] it was -55.6% (inactive); in assay [7], 8.02% (inactive); in assay [8], 13.9% (inactive). The inhibition of aggregation in assay [2] was 2.1% (inactive). Moreover, the results for the nuclei count in assay [2] and in assay [3] were 98.4% and 108%, respectively. Moreover, the fluorescence slope in assay [4] is -0.388 (inactive); in assay [6] it was 0.0057 (inactive). The NADPH fluorescence slope in assay [5] was 0.000113 (inactive).
Consider `Nc1nnc(SCC(=O)N2CCN(c3ccccc3)CC2)n1-c1ccccc1`, for which the cell count in assay [1] was determined as 774. The inhibition in assay [1] is -11.4% (inactive); in assay [3], -82% (inactive); in assay [7], 10.7% (inactive); in assay [8] it was 21.1% (inactive). The inhibition of aggregation in assay [2] was 2% (inactive). The results for the nuclei count in assay [2] and in assay [3] were 99.4% and 111%, respectively. Further, the values for the fluorescence slope in assay [4] and in assay [6] were -0.572 (inactive) and 0.00636 (inactive), respectively. In addition, the NADPH fluorescence slope in assay [5] was -3.7e-05 (inactive).
